Measurements: ChEMBL document CHEMBL4765226, “Identification of a Human Toll-Like Receptor (TLR) 8-Specific Agonist and a Functional Pan-TLR Inhibitor in 2-Aminoimidazoles” (J Med Chem, 2016)
The source made the active and inactive calls.

Columns and labels:
[1] = target: T1, Toll-like receptor 8 (Homo sapiens) (UniProt Q9NR97); assay: Agonist activity at TLR8 in human monocytes assessed as induction of NF-kappaB phosphorylation measured after 15 mins in presence of 10% FBS by Alexa fluor 647 dye based flow cytometry analysis; format: cell-based; settings: Monocyte, filed as agonist, in the assay text read “PE-Cy7 dye” for “Alexa fluor 647 dye”
T1 sequence (whole entry): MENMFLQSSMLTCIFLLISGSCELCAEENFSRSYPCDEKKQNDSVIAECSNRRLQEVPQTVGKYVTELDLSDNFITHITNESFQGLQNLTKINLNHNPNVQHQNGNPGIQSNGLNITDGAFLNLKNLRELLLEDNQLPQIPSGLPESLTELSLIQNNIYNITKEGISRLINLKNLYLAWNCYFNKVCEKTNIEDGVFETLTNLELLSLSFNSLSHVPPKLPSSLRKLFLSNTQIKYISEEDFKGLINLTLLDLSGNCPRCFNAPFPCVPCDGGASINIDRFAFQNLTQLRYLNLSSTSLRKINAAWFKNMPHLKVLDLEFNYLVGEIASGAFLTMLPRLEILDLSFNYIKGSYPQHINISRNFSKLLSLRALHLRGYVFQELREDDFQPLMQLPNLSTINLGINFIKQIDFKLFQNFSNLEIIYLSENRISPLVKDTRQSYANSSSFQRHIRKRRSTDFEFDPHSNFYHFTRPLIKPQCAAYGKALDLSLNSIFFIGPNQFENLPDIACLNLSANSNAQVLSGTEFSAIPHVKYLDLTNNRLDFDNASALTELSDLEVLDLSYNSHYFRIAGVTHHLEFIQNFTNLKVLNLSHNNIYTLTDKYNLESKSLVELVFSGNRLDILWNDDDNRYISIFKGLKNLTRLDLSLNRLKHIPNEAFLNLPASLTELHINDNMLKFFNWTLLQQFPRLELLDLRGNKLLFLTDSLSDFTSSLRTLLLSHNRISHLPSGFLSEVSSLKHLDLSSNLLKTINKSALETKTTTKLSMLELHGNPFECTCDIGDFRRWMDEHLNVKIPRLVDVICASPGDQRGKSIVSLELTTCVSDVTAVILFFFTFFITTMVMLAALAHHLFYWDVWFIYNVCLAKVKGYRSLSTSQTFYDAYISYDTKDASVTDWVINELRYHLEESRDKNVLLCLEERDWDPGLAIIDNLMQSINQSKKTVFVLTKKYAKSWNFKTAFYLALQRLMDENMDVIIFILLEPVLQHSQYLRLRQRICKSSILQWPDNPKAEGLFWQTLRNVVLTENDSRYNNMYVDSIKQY
Summary of the method: (§1)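 Whole human blood with anticoagulant was added to serial compound dilutions in RPMI with 10% FBS and held at 37 °C for 15 min. Samples were lysed and fixed three times, permeabilized in ice-cold methanol for 30 min, then stained on ice for 60 min with anti-NF-κB p65-PECy7, p38MAPK-PE and ERK1/2-AlexaFluor 647. Flow cytometry acquired 100,000 gated events; monocytes and polymorphonuclear cells were gated.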

[2] = target: T1, Toll-like receptor 8 (Homo sapiens); assay: Agonist activity at TLR8 in human polymorphonuclear leucocyte cells assessed as induction of NF-kappaB phosphorylation measured after 15 mins in presence of 10% FBS by Alexa fluor 647 dye based flow cytometry analysis; format: tissue-based; settings: filed as agonist, in the assay text read “PE-Cy7 dye” for “Alexa fluor 647 dye”; summary of the method: as §1
[3] = target: T1, Toll-like receptor 8 (Homo sapiens); assay: Agonist activity at TLR8 in human PBMC cells assessed as induction of IFNgamma production incubated for 16 hrs by immunoassay; format: cell-based; settings: filed as agonist
Summary of the method: (§2)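 Fresh human PBMCs isolated from venous blood, plated at 10^5 cells in 100 µL per well and stimulated for 16 h with graded concentrations of compound. Supernatants were collected by centrifugation and assayed in duplicate with a multiplexed cytokine/chemokine magnetic bead array.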

[4] = target: T1, Toll-like receptor 8 (Homo sapiens); assay: Agonist activity at TLR8 in human PBMC cells assessed as induction of IL-6 production incubated for 16 hrs by immunoassay; format: cell-based; settings: filed as agonist; summary of the method: as §2
[5] = target: T1, Toll-like receptor 8 (Homo sapiens); assay: Agonist activity at TLR8 in human PBMC cells assessed as induction of MIP-1beta production incubated for 16 hrs by immunoassay; format: cell-based; settings: filed as agonist; summary of the method: as §2
[6] = target: T1, Toll-like receptor 8 (Homo sapiens); assay: Agonist activity at TLR8 in human PBMC cells assessed as induction of IL-1beta production incubated for 16 hrs by immunoassay; format: cell-based; settings: filed as agonist; summary of the method: as §2
[7] = target: T1, Toll-like receptor 8 (Homo sapiens); assay: Agonist activity at TLR8 in human PBMC cells assessed as induction of MCP1 production incubated for 16 hrs by immunoassay; format: cell-based; settings: filed as agonist; summary of the method: as §2
[8] = target: T1, Toll-like receptor 8 (Homo sapiens); assay: Agonist activity at TLR8 in human PBMC cells assessed as induction of IL-12p40 production incubated for 16 hrs by immunoassay; format: cell-based; settings: filed as agonist; summary of the method: as §2
[9] = target: T1, Toll-like receptor 8 (Homo sapiens); assay: Agonist activity at TLR8 in human PBMC cells assessed as induction of MIP-1alpha production incubated for 16 hrs by immunoassay; format: cell-based; settings: filed as agonist; summary of the method: as §2
[10] = target: T1, Toll-like receptor 8 (Homo sapiens); assay: Agonist activity at TLR8 in human PBMC cells assessed as induction of TNFalpha production incubated for 16 hrs by immunoassay; format: cell-based; settings: filed as agonist; summary of the method: as §2

Measured: Activity

CCCCCc1cc2c(CCCCCN)cccc2nc1N
active: [1] Dose-dependent effect | [2] Dose-dependent effect

CCCCCc1cc2ccccc2nc1N
active: [1] Dose-dependent effect | [2] Dose-dependent effect

CCCCCn1c(N)nc2c(C)cccc21
active: [3] | [4] | [1] Dose-dependent effect | [5] | [2] Dose-dependent effect | [6] | [7] | [8] | [9] | [10]
